Experimental data as given in ChEMBL document CHEMBL4033616, “Identification of spirobisnaphthalene derivatives with anti-tumor activities from the endophytic fungus Rhytidhysteron rufulum AS21B” (Bioorg Med Chem, 2017).

Legend:
Ramos = experiment: Cytotoxicity against human Ramos cells assessed as decrease in cell viability after 24 hrs by CellTiter-Glo assay; type: functional, cell-based
Outline: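 Human lymphoma Ramos cells, expanded to exponential growth in RPMI 1640 plus 10% (v/v) fetal calf serum under humidified 5% CO2. Seeded cells were treated with compounds at the indicated concentrations, 37 °C, 24 h. Viability was measured from the cellular ATP level with the CellTiter-Glo kit.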

NCI-H1975 = experiment: Cytotoxicity against human NCI-H1975 cells assessed as decrease in cell viability after 72 hrs by CellTiter-Glo assay; type: functional, cell-based; details: NCI-H1975, 72 h
Outline: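 NSCLC H1975 cells grown to exponential phase in RPMI 1640 with 10% (v/v) fetal calf serum, humidified 5% CO2. Seeded cells were exposed to compounds at the indicated concentrations for 72 h at 37 °C. Viability was read as the ATP level in living cells (CellTiter-Glo).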

Row | SMILES | IC50 (Ramos) | IC50 (NCI-H1975)
1 | O=C1CC[C@]23Oc4ccc(O)c5c4[C@@](C=CC5=O)(Oc4cccc1c42)O3 | 82.9 µM | > 100 µM
2 | O=C1CCC(O)c2cccc(O)c21 (stereo unspecified) [4,8-DIHYDROXY-1-TETRALONE] | 23.1 µM | 50 µM
3 | O[C@H]1[C@@H]2[C@H]([C@@H](O)CCC23Oc2cccc4cccc(c24)O3)[C@@H](O)C[C@@H]1O | > 100 µM | > 100 µM
4 | O=C1CCC2(Oc3cccc4cccc(c34)O2)c2c(O)ccc(O)c21 [PALMARUMYCIN CP17] | 33.1 µM | > 100 µM
5 | CN(C)C/C=C/C(=O)Nc1cc2c(Nc3ccc(F)c(Cl)c3)ncnc2cc1O[C@H]1CCOC1 [AFATINIB] |  | 1.97 µM
6 | C=CC(=O)N1CCC[C@@H](n2nc(-c3ccc(Oc4ccccc4)cc3)c3c(N)ncnc32)C1 [IBRUTINIB] | 28.7 µM | 
7 | CO[C@H]1CCC2(Oc3cccc4cccc(c34)O2)C2=C1C(=O)C=CC2=O | 31.7 µM | > 100 µM
8 | O=C1C=C[C@@H](O)[C@@H]2C1=CCCC21Oc2cccc3cccc(c23)O1 | 0.048 µM | 1.17 µM
9 | O=C1CCC2(Oc3cccc4cccc(c34)O2)c2cccc(O)c21 [PALMARUMYCIN CP2] | 18 µM | > 100 µM
10 | CC(=O)O[C@@H]1C=CC(=O)C2=CCCC3(Oc4cccc5cccc(c45)O3)[C@@H]21 | 0.018 µM | 0.252 µM
11 | CO[C@@H]1CC(=O)C2=CCCC3(Oc4cccc5cccc(c45)O3)[C@@H]2[C@@H]1O | 0.461 µM | 10.2 µM
12 | Oc1cccc2c1[C@@H](O)CCC21Oc2cccc3cccc(c23)O1 | > 100 µM | > 100 µM
13 | O=C1C=C[C@]2(Oc3cccc4c(O)ccc(c34)O2)c2ccccc21 | 15 µM | > 100 µM
14 | O=C1C2=CCCC3(Oc4cccc5cccc(c45)O3)[C@@H]2[C@H](O)[C@@H]2O[C@H]12 | 18 µM | 7.3 µM
